In general, IC50 refers to the midpoint of a concentration-inhibition curve.

44 molecules from ChEMBL document CHEMBL2029235, “Bio-inspired synthesis and biological evaluation of a colchicine-related compound library” (Bioorg Med Chem Lett, 2012) can be followed below.

For one test, the system named is HT-29. The test can be described thus: Cytotoxicity against human HT-29 cells.
Conditions: not given
Molecule `COc1cc2c(c(OC)c1OC)-c1ccc(OC)c(=O)cc1[C@@H](NC(C)=O)CC2` [COLCHICINE] gave an IC50 of 0.008 µM.

A further test relates to HT-29. The test can be described thus: Cytotoxicity against human HT-29 cells after 96 hrs by MTT assay. To be noted: HT-29, 96 h. The format is functional, cell-based. The gist of the method:
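HT-29 cells in RPMI-1640 with 10% newborn calf serum, 37 °C, 5% CO2. Seeded at 5 × 10^3 cells/well and grown 24 h, then given fresh medium with graded compound concentrations for 96 h. MTT (5 mg/mL stock) added for 1–2 h at 37 °C. Formazan dissolved in DMSO and read at 570 nm; viability taken as absorbance fraction of untreated wells. Run in triplicate, mean ± SD.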
For orientation: Tetrazolium assays rely on reduction of a dye to a coloured formazan, in cell work by metabolically active cells.
On to `COc1cc2c(cc1OC(C)=O)[C@@H]1CCc3cc(OC)c(OC)c(OC)c3[C@H]2CN1C(=O)C(F)(F)F`, for which the IC50 is 40.8 µM. That is a double-digit micromolar value.
Still for that read-out and setting: with `COc1cc2c(c(OC)c1OC)[C@H]1CN(S(=O)(=O)c3ccc(C)cc3)[C@@H](CC2)C2=CC(=O)C(=O)C=C21` the figure was 6.6 µM; with `COc1cc2c(c(OC)c1OC)-c1c(OC(=O)Oc3ccccc3)c(OC)cc3ccnc(c13)CC2`, 0.132 µM.
For the molecule `COc1cc2c(c(OC)c1OC)-c1c(OC(=O)C3CCCCC3)c(OC)cc3ccnc(c13)CC2`, half-maximal inhibition (IC50) was put at 0.99 µM. This IC50 lies about 7.5-fold higher than the previous one.
On to `COc1cc2c(cc1O)[C@@H]1CCc3cc(OC)c(OC)c(OC)c3[C@H]2CN1C(=O)C(F)(F)F`, for which the IC50 was 27.8 µM. This IC50 lies about 28-fold higher than the previous one.
Molecule `COC1=C[C@@]23CCN(C(C)=O)[C@@H](CCc4cc(OC)c(OC)c(OC)c42)C3=CC1=O` had an IC50 of 37.8 µM.
The molecule `COC1=CC2(C=C(OC)C1=O)CC[C@H]1c3c(cc(OC)c(O)c32)CCN1C(C)=O` registered an IC50 of 45.9 µM.
The molecule `COc1cc2c(c(OC)c1OC)-c1c(OS(=O)(=O)C(F)(F)F)c(OC)cc3ccnc(c13)CC2` gave a half-maximal inhibitory concentration (IC50) of 24.6 µM. Against the preceding molecule, the IC50 is about 1.9-fold lower.
In turn, `COc1cc2c3c(c1O)-c1c(cc(OC)c(OC)c1OC)CC[C@@H]3N(C(=O)C(F)(F)F)C=C2` yielded an IC50 of 0.684 µM.
Same read-out and setting: with `COc1cc2c(c(OC)c1OC)-c1c(OC(=O)Oc3ccccc3)c(OC)cc3c1[C@H](CC2)N(C)CC3=O` the figure was 30.8 µM; with `COc1cc2c3c(c1O)-c1c(cc(OC)c(OC)c1OC)CC[C@@H]3N(C(=O)C(F)(F)F)CC2`, 6.45 µM; with `COC1=CC2(C=C(OC)C1=O)CC[C@H]1c3c(cc(OC)c(O)c32)CCN1C`, more than 50 µM.
In the case of `COc1cc2c(cc1O)[C@H]1CCc3cc(OC)c(OC)c(OC)c3[C@@H](C2)N1Cc1ccccc1`, the IC50 was determined as 9.1 µM.
For the molecule `COc1cc2c(cc1OC(C)=O)[C@H]1CCc3cc(OC)c(OC)c(OC)c3[C@@H](C2)N1C`, half-maximal inhibition (IC50) was put at 43.5 µM.
`COc1cc2c(c(OC)c1OC)-c1c(OS(C)(=O)=O)c(OC)cc3ccnc(c13)CC2` returned an IC50 of 24.4 µM.
The same measure, in the same setting: with `COC1=CC2=C3c4c(c(OC)cc5ccnc(c45)CC2)O[C@]3(OC)C1=O` the figure was 23.9 µM; with `COc1cc2c(cc1O)[C@@H]1CCc3cc(OC)c(OC)c(OC)c3[C@H]2CN1S(C)(=O)=O`, 11.6 µM; with `COc1cc2c3c(c1O)-c1c(cc(OC)c(OC)c1OC)CC[C@@H]3N(S(C)(=O)=O)CC2`, 7.95 µM.
Turning to `COc1cc2c(cc1O)[C@H]1CCc3cc(OC)c(OC)c(OC)c3[C@@H](C2)N1C`, the IC50 is more than 50 µM.
Regarding `COC1=C[C@@]23CCN(S(=O)(=O)c4ccc(C)cc4)[C@@H](CCc4cc(OC)c(OC)c(OC)c42)C3=CC1=O`, the IC50 turned out to be 42.7 µM.
Take `COc1cc2c3c(c1O)-c1c(cc(OC)c(OC)c1OC)CC[C@@H]3N(C(C)=O)CC2`: the IC50 was found to be 13.3 µM.
The same measure, in the same setting: with `COc1cc2c(c(OC)c1OC)-c1c(OC(=O)OCC(Cl)(Cl)Cl)c(OC)cc3ccnc(c13)CC2` the figure was 0.229 µM.
`COc1cc2c3c(c1O)-c1c(cc(OC)c(OC)c1OC)CC[C@@H]3N(S(=O)(=O)C(F)(F)F)CC2`: 10.4 µM corresponded to half-maximal inhibition (IC50).
Consider `COc1cc2c(cc1OC(C)=O)[C@H]1CCc3cc(OC)c(OC)c(OC)c3[C@@H](C2)N1Cc1ccccc1`, for which the IC50 was found to be 21.7 µM.
In turn, `COC1=C[C@@]23CCN(C(=O)C(F)(F)F)[C@@H](CCc4cc(OC)c(OC)c(OC)c42)C3=CC1=O` returned a 50% inhibitory concentration (IC50) of more than 50 µM.
Turning to `COc1cc2c(cc1O)[C@@H]1CCc3cc(OC)c(OC)c(OC)c3[C@H]2CN1S(=O)(=O)c1ccc(C)cc1`, the IC50 came out at 10.8 µM.
`COc1cc2c3c(c1O)-c1c(cc(OC)c(OC)c1OC)CC[C@@H]3N(S(=O)(=O)C(F)(F)F)CC2=O`: inhibition was half-maximal at 1.16 µM (IC50).
Turning to `COc1cc2c(c(OC)c1OC)-c1c(OC(=S)n3ccnc3)c(OC)cc3ccnc(c13)CC2`, 0.293 µM corresponded to half-maximal inhibition (IC50).
On the same count and under the same terms, with `COc1cc2c(c(OC)c1OC)-c1c(OC(C)=O)c(OC)cc3c1[C@H](CC2)N(C)CC3=O` the figure was 27.2 µM.
In the case of `COc1cc2ccnc3c2c(c1O)-c1c(cc(OC)c(OC)c1OC)CC3`, the IC50 was 0.179 µM.
For `COC1=CC2(C=C(OC)C1=O)CC[C@H]1c3c(cc(OC)c(O)c32)CCN1S(=O)(=O)C(F)(F)F`, inhibition was half-maximal at 46.5 µM (IC50). Compared with the last molecule, the IC50 is about 260-fold higher.
In the case of `COc1cc2c3c(c1O)-c1c(cc(OC)c(OC)c1OC)CC[C@@H]3N(S(C)(=O)=O)C(O)C2=O` (some centres undefined), the IC50 is more than 50 µM.
Same read-out and setting: with `COc1cc2c(c(OC)c1OC)-c1c(OC(=O)c3ccccc3)c(OC)cc3ccnc(c13)CC2` the figure was 2.56 µM; with `COc1cc2c(c(OC)c1OC)-c1c(OC(C)=O)c(OC)cc3ccnc(c13)CC2`, 0.189 µM.
In turn, `COC1=C[C@@]23CCN(S(C)(=O)=O)[C@@H](CCc4cc(OC)c(OC)c(OC)c42)C3=CC1=O` came in with an IC50 of more than 50 µM.
Take `COc1cc2c(c(OC)c1OC)-c1c(OS(=O)(=O)C(F)(F)F)c(OC)cc3c1C(=CC2)N(S(=O)(=O)C(F)(F)F)C=C3`: the IC50 stood at 10.1 µM.
The molecule `COc1cc2c(cc1OC)[C@H]1CCc3cc(OC)c(OC)c(OC)c3[C@@H](C2)N1C` registered an IC50 of more than 50 µM.
The molecule `COc1cc2c(cc1O)[C@H](CCc1cc(OC)c(OC)c(OC)c1)N(C(=O)C(F)(F)F)CC2` came in with an IC50 of more than 50 µM.
The same measure, in the same setting: with `COC1=C[C@@]23CCN(S(=O)(=O)C(F)(F)F)[C@@H](CCc4cc(OC)c(OC)c(OC)c42)C3=CC1=O` the figure was 15.7 µM; with `COc1cc2c(c(OC)c1OC)-c1c(OC(C)=O)c(OC)cc3c1[C@H](CC2)N(C(=O)C(F)(F)F)C=C3`, 1.25 µM; with `COc1cc2c(cc1O)[C@@H]1CCc3cc(OC)c(OC)c(OC)c3[C@H]2CN1C(C)=O`, more than 50 µM.
In turn, `COc1cc2c3c(c1O)-c1c(cc(OC)c(OC)c1OC)CC[C@@H]3N(C)CC2=O` showed an IC50 of 22.5 µM.
Take `COC(=O)Oc1c(OC)cc2ccnc3c2c1-c1c(cc(OC)c(OC)c1OC)CC3`: the IC50 was 0.182 µM.
